Activity calls are given as the source filed them. The rule behind the calls is not given here. Where only a bound is given, the exact number is not on record here.

17 molecules from ChEMBL document CHEMBL3297729, “Design, synthesis and biological activity of piperlongumine derivatives as selective anticancer agents” (Eur J Med Chem, 2014) can be followed below.

For data set [1], the system named is MDA-MB-231. Nature of the data set: Cytotoxicity against human MDA-MB-231 cells after 72 hrs by MTT assay. The data set is classed as functional, cell-based. To be noted: MDA-MB-231, 72 h. The gist of the method:
(§1)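 MTT assay. Cells seeded at 5 × 10^3/well and grown 24 h at 37 °C in humidified 5% CO2. Compounds added at a range of concentrations in triplicate wells, with 0.1% DMSO as control, for 72 h. MTT (5 mg/mL solution) added for a further 4 h. Formazan dissolved in DMSO and absorbance read at 570 nm. IC50 derived by the Logit method.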

The test system of data set [2] is WI-38. Nature of the data set: Cytotoxicity against human WI38 cells after 72 hrs by MTT assay. The class given is cell-based. As to conditions: WI-38, 72 h. An outline of the steps:
as §1
For orientation: Formazan colour is commonly taken as a measure of viable cells.

Data set [3] relates to HCT-116. Nature of the data set: Cytotoxicity against human HCT116 cells after 72 hrs by MTT assay. The class given is functional, cell-based. As to conditions: HCT-116, 72 h. An outline of the steps: as §1
The subject of data set [4] is A549. Description: Cytotoxicity against human A549 cells after 72 hrs by MTT assay. The class given is functional, cell-based. As to conditions: A549, 72 h. The gist of the method: as §1
Data set [5] in a line: Cytotoxicity against human Hep3B cells after 72 hrs by MTT assay. The class given is functional, cell-based, Hep 3B2. An outline of the steps:
as §1

The test system of data set [6] is Mus musculus. Description: Toxicity in human A549 cells xenografted BALB/C nude mouse assessed as reduction of body weight at 2 mg/kg, ip administered for 14 days. The data set is classed as organism-based. Details: dose 2 mg/kg, route intraperitoneal. To be noted: in vivo, 336 h. An outline of the steps: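 Male BALB/C nude mice (18–20 g) implanted sc in the right axilla with A549 cells. Dosing began at tumor volume about 100–300 mm3 (day 17): 2 mg/kg ip daily for 14 days, in normal saline with tween-80 as solubilizer. Six mice per treatment group, eight controls. Caliper tumor volume (1/2·a·b²) and body weight recorded every 4 days. Sacrifice on days 30–33 and tumors excised.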
(In xenograft studies the graft and the host belong to different species.)

Data set [7] relates to A549. Description: Antitumor activity against human A549 cells xenografted in BALB/C nude mouse assessed as inhibition of tumor growth at 2 mg/kg, ip administered for 14 days. To be noted: 336 h, route intraperitoneal. The data set is classed as functional.
Data set [8] concerns A549. Description: Increase of ROS level in human A549 cells at 10 uM after 1 hr by fluorescence microscopic analysis. The class given is functional, cell-based. An outline of the steps: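 Cells treated with compound or DMSO for 1 h, then loaded with 10 μM DCFH-DA for 30 min at 37 °C. Washed twice with PBS and imaged at once by fluorescence microscopy. Mean fluorescence compared with control.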

A short description of data set [9]: Cytotoxicity against human ZR75-30 cells after 72 hrs by MTT assay. As to conditions: ZR-75-30, 72 h. The class given is functional, cell-based. An outline of the steps:
as §1

Data set [10] deals with MRC5. Description: Cytotoxicity against human MRC5 cells after 72 hrs by MTT assay. The class given is cell-based. As to conditions: MRC5, 72 h. The gist of the method: as §1
A short description of data set [11]: Selectivity ratio of IC50 for human MRC5 cells to IC50 for human ZR75-30 cells. The data set is classed as ADME, cell-based. As to conditions: MRC5 cells versus ZR75-30 cells, read-out: Ratio IC50.
Data set [12] is described as follows: Selectivity ratio of IC50 for human MRC5 cells to IC50 for human HCT116 cells. The data set is classed as ADME, cell-based, HCT-116. To be noted: MRC5 cells versus HCT116 cells, read-out: Ratio IC50.
Data set [13] in a line: Selectivity ratio of IC50 for human MRC5 cells to IC50 for human MDA-MB-231 cells. The data set is classed as ADME, cell-based. As to conditions: MRC5 cells versus MDA-MB-231 cells, read-out: Ratio IC50.

A word on the IC50: it is the point on the concentration scale where inhibition reaches its midpoint. Read a high IC50 as a need for much substance. `COc1cc(/C=C(\C)C(=O)N2CCC=C(Br)C2=O)cc(OC)c1OC`: the IC50 in data set [1] is 2.47 µM; in data set [2] it was 7.16 µM; in [3], 6.2 µM; in [4], 2.67 µM; in data set [5], 3.1 µM.

Broadly, the inhibition in vivo is the share of the control response that was lost under treatment. Regarding `COc1cc(/C=C(\C)C(=O)N2CCC=C(Cl)C2=O)cc(OC)c1OC`, the Activity entry in [6] is “Non-toxic”. Moreover, the inhibition in vivo at 2 mg/kg in data set [7] was found to be 48.6%. In addition, the outcome in [8] was Active. In addition, the half-maximal inhibitory concentration (IC50) in [1] is 6.07 µM; in data set [2] it was 19.6 µM; in [3], 9.85 µM; in data set [4] it was 3.94 µM; in [5], 16.7 µM.

Regarding `CC/C(=C\c1cc(OC)c(OC)c(OC)c1)C(=O)N1CCC=CC1=O`, the IC50 in data set [9] was determined as 3.16 µM; in [1], 23.7 µM; in data set [3] it was 12.3 µM; in data set [4] it was 17.9 µM; in [10], 13.5 µM.

For `COc1cc(/C=C(\C)C(=O)N2CCC=CC2=O)cc(OC)c1OC`, the half-inhibitory concentration (IC50) in data set [9] was 3.32 µM; in [1], 11.7 µM; in [3], 10.3 µM; in data set [4], 23.9 µM; in [10], 19.4 µM.

Consider `COc1cc(/C=C/C(=O)N2CCC=CC2=O)cc(OC)c1OC` [PIPLARTINE], for which the IC50 in [9] amounted to 5.86 µM; in [1], 8.46 µM; in data set [2] it was 26.8 µM; in data set [3], 6.04 µM; in data set [4], 22.9 µM; in data set [5] it was 69.5 µM. Besides, the IC50 in data set [10] was determined as 35 µM.

`CC/C(=C\c1cc(OC)c(OC)c(OC)c1)C(=O)N1CCC=C(Cl)C1=O`: the IC50 in data set [1] was determined as 7.27 µM; in [2], 5.48 µM; in data set [3], 9.17 µM; in [4], 4.06 µM; in data set [5] it was 19 µM.

As to `COc1cc(/C=C/C(=O)N2CCC=C(Br)C2=O)cc(OC)c1OC`, the 50% inhibitory concentration (IC50) in data set [1] is 2.73 µM; in data set [2] it was 20.7 µM; in data set [3] it was 7.12 µM; in data set [4], 4.79 µM; in [5], 8.09 µM.

As to `CCC/C(=C\c1cc(OC)c(OC)c(OC)c1)C(=O)N1CCC=C(N2CCOCC2)C1=O`, the IC50 in [9] was more than 100 µM; in data set [1], more than 100 µM; in [3], more than 100 µM; in data set [4] it was more than 100 µM; in data set [10] it was 52.5 µM.

As for `CCC/C(=C\c1cc(OC)c(OC)c(OC)c1)C(=O)N1CCC=C(Br)C1=O`, the IC50 in data set [1] amounted to 2.36 µM; in [2] it was 5.02 µM; in [3] it was 2.14 µM; in [4], 2.63 µM; in [5], 5.54 µM.

For `COc1cc(/C=C(\C)C(=O)N2CCC=C(N3CCOCC3)C2=O)cc(OC)c1OC`, the IC50 in data set [9], in data set [1], in [3], in data set [4] and in [10] was more than 100 µM each time.

Turning to `CCC/C(=C\c1cc(OC)c(OC)c(OC)c1)C(=O)N1CCC=C(Cl)C1=O`, the IC50 in [1] is 8.13 µM; in data set [2] it was 10.4 µM; in data set [3], 8.08 µM; in [4], 3.81 µM; in data set [5], 22.4 µM.

As to `CCCC/C(=C\c1cc(OC)c(OC)c(OC)c1)C(=O)N1CCC=C(Br)C1=O`, the IC50 in data set [1] is 2.44 µM; in [2], 9.21 µM; in data set [3], 2.59 µM; in data set [4], 2.56 µM; in [5] it was 14.8 µM.

On to `CC/C(=C\c1cc(OC)c(OC)c(OC)c1)C(=O)N1CCC=C(N2CCOCC2)C1=O`, for which the IC50 in data set [9], in data set [1], in data set [3], in data set [4] and in [10] was more than 100 µM in each case.

As to `CC/C(=C\c1cc(OC)c(OC)c(OC)c1)C(=O)N1CCC=C(Br)C1=O`, the IC50 in data set [1] worked out at 2.12 µM; in data set [2], 7.94 µM; in data set [3], 3.02 µM; in data set [4] it was 2.18 µM; in data set [5], 8.12 µM.

For the molecule `COc1cc(/C=C/C(=O)N2CCC=C(Cl)C2=O)cc(OC)c1OC`, the selectivity ratio in [11], in data set [12] and in [13] was 2 in each case. Also, the IC50 in data set [9] worked out at 4.49 µM; in data set [1] it was 6.71 µM; in [3] it was 4.28 µM; in data set [4], 19.8 µM; in [10] it was 14.3 µM.

Regarding `CCCC/C(=C\c1cc(OC)c(OC)c(OC)c1)C(=O)N1CCC=C(Cl)C1=O`, the IC50 in data set [1] is 6.55 µM; in [2], 7.93 µM; in data set [3], 7.53 µM; in [4] it was 3.78 µM; in [5], 14.8 µM.

As to `COc1cc(/C=C/C(=O)N2CCC=C(N3CCOCC3)C2=O)cc(OC)c1OC`, the IC50 in data set [9] is 52.6 µM; in data set [1], more than 100 µM; in [3], 47.2 µM; in data set [4], more than 100 µM; in [10], 56.1 µM.
